For 17 compounds, Activity and IC50 results are on record in ChEMBL document CHEMBL1144178, “Synthesis and biological evaluation of 2-(3',4',5'-trimethoxybenzoyl)-3-N,N-dimethylamino benzo[b]furan derivatives as inhibitors of tubulin polymerization” (Bioorg Med Chem, 2008).

Experiment [1] concerns K562. The experiment in a line: Cell cycle arrest in human K-562 cells assessed as accumulation at sub G0/G1 phase at 400 nM after 24 hrs by flow cytometry. It is filed as functional. For orientation: A flow cytometer gives signals particle by particle.
In experiment [2] the test system is K562. The experiment in a line: Cell cycle arrest in human K-562 cells assessed as accumulation at S phase at 400 nM after 24 hrs by flow cytometry. It is filed as functional.
The subject of experiment [3] is K562. The experiment can be described thus: Cell cycle arrest in human K-562 cells assessed as accumulation at G0/G1 phase at 400 nM after 24 hrs by flow cytometry. The class given is functional.
In experiment [4] the test system is K562. The experiment can be described thus: Cell cycle arrest in human K-562 cells assessed as accumulation at G2/M phase at 400 nM after 24 hrs by flow cytometry. It is filed as functional.
For experiment [5], the system named is K562. The experiment in a line: Cytotoxicity against human K-562 after 24 hrs. The note with it: K562, 24 h. The class given is functional, cell-based.
For the next experiment, the system named is FM3A. The experiment can be described thus: Antiproliferative activity against mouse FM3A cells after 2 days. It is filed as functional, cell-based. As to conditions: 48 h.
Experiment [6] in a line: Inhibition of bovine brain tubulin polymerization for 20 mins by turbidimetry. Details: species or system Bos taurus. The gist of the method: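 Purified bovine brain tubulin (10 μM) preincubated with varying compound concentrations in glutamate buffer at 30 °C, cooled to 0 °C, GTP added, then warmed to 30 °C in a recording spectrophotometer.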
The next experiment is filed under the species Bos taurus. The experiment in a line: Displacement of [3H]colchicine from bovine brain tubulin at 1 uM. The gist of the method: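 Purified bovine brain tubulin (1 μM) was incubated with 5 μM [3H]colchicine and 1 μM test compound. The read-out is percent inhibition of radiolabelled colchicine binding.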
In general terms: In a radioligand displacement assay an active substance lowers the binding of a labelled ligand.

The test system of another experiment is L1210. The experiment can be described thus: Antiproliferative activity against mouse L1210 cells after 2 days. As to conditions: L1210, 48 h. The class given is functional, cell-based. The procedure, abridged: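 Cells were seeded at 300,000–500,000 cells/mL and mixed 1:1 with compound dilutions. They were incubated at 37 °C for two days and counted with a Coulter counter. IC50 is the concentration that inhibits proliferation by 50%, given as mean ± SE from dose–response curves of at least three independent experiments.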

A short description of experiment [7]: Antiproliferative activity against human Molt4/C8 cells after 3 days. As to conditions: MOLT-4, 72 h.
The subject of experiment [8] is K562. The experiment in a line: Cell cycle arrest in human K-562 cells assessed as accumulation at S phase at 85 nM after 24 hrs by flow cytometry. The class given is functional.
The subject of experiment [9] is K562. The experiment in a line: Cell cycle arrest in human K-562 cells assessed as accumulation at sub G0/G1 phase at 85 nM after 24 hrs by flow cytometry. It is filed as functional.
For experiment [10], the system named is K562. The experiment in a line: Cell cycle arrest in human K-562 cells assessed as accumulation at G0/G1 phase at 85 nM after 24 hrs by flow cytometry. The class given is functional.
For experiment [11], the system named is K562. The experiment can be described thus: Cell cycle arrest in human K-562 cells assessed as accumulation at G2/M phase at 85 nM after 24 hrs by flow cytometry. It is filed as functional.
The test system of experiment [12] is K562. The experiment can be described thus: Cell cycle arrest in human K-562 cells assessed as accumulation at G2/M phase at 120 nM after 24 hrs by flow cytometry. The class given is functional.
The subject of experiment [13] is K562. The experiment in a line: Cell cycle arrest in human K-562 cells assessed as accumulation at G0/G1 phase at 120 nM after 24 hrs by flow cytometry. The class given is functional.
For experiment [14], the system named is K562. The experiment can be described thus: Cell cycle arrest in human K-562 cells assessed as accumulation at S phase at 120 nM after 24 hrs by flow cytometry. It is filed as functional.
Experiment [15] relates to K562. The experiment can be described thus: Cell cycle arrest in human K-562 cells assessed as accumulation at sub G0/G1 phase at 120 nM after 24 hrs by flow cytometry. It is filed as functional.
Experiment [16] concerns K562. The experiment can be described thus: Cell cycle arrest in human K-562 cells assessed as accumulation at sub G0/G1 phase at 212 nM after 24 hrs by flow cytometry. It is filed as functional. The procedure, abridged:
(§1)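 K562 cells exposed 24 h to compound, then washed once in ice-cold PBS. Resuspended at 1 × 10⁶ per mL in hypotonic propidium iodide 50 μg/mL with 0.1% sodium citrate and 0.03% (v/v) nonidet P-40, 30 min. Fluorescence read by flow cytometry as a single-parameter histogram. Sub-G0-G1, G0-G1, S and G2-M fractions compared with untreated control.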

In experiment [17] the test system is K562. The experiment can be described thus: Cell cycle arrest in human K-562 cells assessed as accumulation at G0/G1 phase at 212 nM after 24 hrs by flow cytometry. It is filed as functional. The procedure, abridged:
as §1

In experiment [18] the test system is K562. The experiment in a line: Cell cycle arrest in human K-562 cells assessed as accumulation at S phase at 212 nM after 24 hrs by flow cytometry. It is filed as functional. The procedure, abridged:
as §1

Experiment [19] has as its system K562. The experiment in a line: Cell cycle arrest in human K-562 cells assessed as accumulation at G2/M phase at 212 nM after 24 hrs by flow cytometry. The class given is functional. The gist of the method:
as §1

Experiment [20] has as its system K562. The experiment in a line: Cell cycle arrest in human K-562 cells assessed as accumulation at S phase at 68 nM after 24 hrs by flow cytometry. It is filed as functional.
Experiment [21] has as its system K562. The experiment can be described thus: Cell cycle arrest in human K-562 cells assessed as accumulation at G0/G1 phase at 68 nM after 24 hrs by flow cytometry. The class given is functional.
Experiment [22] deals with K562. The experiment can be described thus: Cell cycle arrest in human K-562 cells assessed as accumulation at sub G0/G1 phase at 68 nM after 24 hrs by flow cytometry. It is filed as functional.
The subject of experiment [23] is K562. The experiment can be described thus: Cell cycle arrest in human K-562 cells assessed as accumulation at G2/M phase at 68 nM after 24 hrs by flow cytometry. The class given is functional.
Experiment [24] has as its system K562. The experiment in a line: Cell cycle arrest in human K-562 cells assessed as accumulation at S phase at 115 nM after 24 hrs by flow cytometry. The class given is functional. The gist of the method: as §1
Experiment [25] deals with K562. The experiment in a line: Cell cycle arrest in human K-562 cells assessed as accumulation at G2/M phase at 115 nM after 24 hrs by flow cytometry. The class given is functional. The procedure, abridged:
as §1

For experiment [26], the system named is K562. The experiment can be described thus: Cell cycle arrest in human K-562 cells assessed as accumulation at G0/G1 phase at 115 nM after 24 hrs by flow cytometry. It is filed as functional. The procedure, abridged:
as §1

Experiment [27] has as its system K562. The experiment in a line: Cell cycle arrest in human K-562 cells assessed as accumulation at sub G0/G1 phase at 115 nM after 24 hrs by flow cytometry. The class given is functional. The gist of the method: as §1

Usually IC50 stands for the concentration that gives 50% inhibition. Read a low IC50 as inhibition by little substance.

Take `COc1ccc2c(NC(=O)CCl)c(C(=O)c3cc(OC)c(OC)c(OC)c3)oc2c1`: the Activity was found to be 13% with K562 [1]; 44% in the experiment on K562 [2]; 23% with K562 [3]; 33% in the experiment on K562 [4]; 47% in the experiment filed under Bos taurus. Also, the concentration for half-maximal inhibition (IC50) turned out to be 400 nM in the experiment with K562 [5], 1100 nM in the experiment with FM3A, 2000 nM in [6] and 1100 nM in the experiment on L1210.
Turning to `COc1cc(C(=O)c2oc3c(OC)cccc3c2N(C)C)cc(OC)c1OC`, the IC50 in the experiment with FM3A was found to be 1200 nM; in the experiment on L1210, 1100 nM.
For the compound `COc1cc(C(=O)c2oc3cccc(OC)c3c2N(C)C)cc(OC)c1OC`, the IC50 in experiment [7] is over 10 µM; in the experiment on FM3A it was over 10000 nM; in the experiment with L1210, over 10000 nM.
Take `COc1cc(C(=O)c2oc3cccc(OC)c3c2N)cc(OC)c1OC`: the IC50 with FM3A amounted to 7900 nM; in the experiment with L1210, 7500 nM.
For `COc1cc(C(=O)c2oc3ccccc3c2N)cc(OC)c1OC`, in that order: over 10000 nM and over 10000 nM.
In the same order, the values of `COc1ccc2oc(C(=O)c3cc(OC)c(OC)c(OC)c3)c(N(C)C)c2c1` are 1200 nM and 1400 nM.
`COc1ccc2c(NC(C)=O)c(C(=O)c3cc(OC)c(OC)c(OC)c3)oc2c1`: the Activity worked out at 36% with K562 [8]; 12% in the experiment on K562 [9]; 27% with K562 [10]; 37% in the experiment on K562 [11]; 51% in the experiment filed under Bos taurus. Also, the IC50 in the experiment with K562 [5] turned out to be 85 nM; in the experiment on FM3A, 100 nM; in [6], 1600 nM; in the experiment on L1210, 94 nM.
Regarding `COc1cc(C(=O)c2oc3ccccc3c2N(C)C)cc(OC)c1OC`, the figures for the IC50 with FM3A and with L1210 were 8800 nM and over 10000 nM, respectively.
As to `COc1ccc2c(N)c(C(=O)c3cc(OC)c(OC)c(OC)c3)oc2c1`, the Activity with K562 [12] came to 44%; in the experiment with K562 [13], 11%; in the experiment listed under Bos taurus it was 73%; with K562 [14], 45%; in the experiment on K562 [15], 15%. Besides, the concentration for half-maximal inhibition (IC50) came out at 120 nM in the experiment on K562 [5], 280 nM in the experiment on FM3A, 1100 nM in experiment [6] and 430 nM with L1210.
Take `COc1ccc2c(NC(=O)CBr)c(C(=O)c3cc(OC)c(OC)c(OC)c3)oc2c1`: the Activity in the experiment on K562 [16] was 15%; with K562 [17], 6%; in the experiment on K562 [18], 27%; in the experiment with K562 [19], 67%. The IC50 is 560 nM with FM3A, 2300 nM in [6] and 480 nM in the experiment with L1210.
Consider `COc1ccc2c(N)c(C(=O)c3cc(OC)c(OC)c(OC)c3)sc2c1`, for which the results for the IC50 (in the experiment with FM3A; in experiment [6]; in the experiment on L1210) were 46 nM, 1300 nM and 39 nM, respectively. Besides, in the experiment filed under Bos taurus, the Activity came out at 60%.
`COc1cc(C(=O)c2oc3c(OC)cccc3c2N)cc(OC)c1OC`: the IC50 in the experiment with FM3A and in the experiment on L1210 was over 10000 nM in each case.
`COc1ccc2c(N)c(C(=O)c3cc(OC)c(OC)c(OC)c3)n(C)c2c1`: the half-inhibitory concentration (IC50) in [6] was determined as 4600 nM.
Still for that read-out and setting: the same measure for `COc1ccc2c(N)c(C(=O)c3cc(OC)c(OC)c(OC)c3)[nH]c2c1`: over 40000 nM.
With `COc1ccc2c(N(C)C)c(C(=O)c3cc(OC)c(OC)c(OC)c3)oc2c1`, the Activity was found to be 32% with K562 [20]; 38% in the experiment with K562 [21]; 13% with K562 [22]; 30% in the experiment on K562 [23]; 76% in the experiment filed under Bos taurus. For the same compound, the IC50 amounted to 59 nM with FM3A, 900 nM in [6] and 65 nM in the experiment with L1210.
On to `COc1ccc2oc(C(=O)c3cc(OC)c(OC)c(OC)c3)c(N)c2c1`, for which the IC50 in the experiment on FM3A and in the experiment on L1210 was over 10000 nM each time.
In the case of `COc1ccc2c(NC(=O)CI)c(C(=O)c3cc(OC)c(OC)c(OC)c3)oc2c1`, the Activity is 56% in the experiment with K562 [24]; 21% in the experiment on K562 [25]; 23% with K562 [26]; 33% with K562 [27]; 54% in the experiment filed under Bos taurus. The IC50 in the experiment with FM3A came out at 260 nM; in [6], 1800 nM; with L1210 it was 170 nM.
